We go through ten compounds from ChEMBL document CHEMBL1121835, “Synthesis and anxiolytic activity of 6-(substituted-phenyl)-1,2,4-triazolo[4,3-b]pyridazines” (J Med Chem, 1981).

Active and inactive are the calls of the source. No cut-off for these calls is given here.

The species named for assay [1] is Rattus norvegicus. The assay can be described thus: Average reduction in blood pressure over control (4 rats) at 4 hr in spontaneous hypertensive rats. In kind it is functional. The essentials:
(§1)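 Conscious cannulated male Okamoto SH rats, 300–350 g, dosed po with vehicle (2% boiled starch) or compound at 1, 5, 10 and 25 mg/kg. A second po dose was given 20 h later, and pressure was recorded continuously for 4 h. The value is the mean reduction against controls at 2 and 4 h, n = 4.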

The subject of assay [2] is Rattus norvegicus. Briefly: Hypotensive activity in saline-loaded spontaneously hypertensive rats following 100 mg/kg p.o. administration. The format is functional. Also on record: unit not given beside the values. The settings on record: route oral. The essentials:
(§2)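 Male Okamoto SH rats, about 300 g, gavaged with compound suspended in 2% boiled starch, with 0.9% NaCl loading at 25 mL/kg, at 0 h. An identical dose without saline followed at 24 h. Mean arterial pressure was taken by iliac artery puncture under local lidocaine at 28 h. Values are from one to three rats.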

In assay [3] the test system is Rattus norvegicus. The assay can be described thus: In vivo protection against pentylenetetrazole-induced convulsions in the rat. The format is functional. The essentials: (§3)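 Rats in groups of 10, food-deprived 24 h, given 4–6 graded doses of compound orally (or ip where noted). PTZ at 23 mg/kg was injected iv into the caudal vein 60 min later. Protection meant no clonic seizure lasting at least 5 s. The number protected was counted and the ED50 estimated.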

Assay [4] has as its system Rattus norvegicus. The assay can be described thus: Hypotensive activity evaluated as mean arterial blood pressure (MABP) in saline-loaded spontaneously hypertensive rats dosed (per oral) at 25 mg/kg. In kind it is functional. An outline of the steps:
as §2

In assay [5] the target is T1, GABA-A receptor; anion channel (Rattus norvegicus) (UniProt O09028+P15431+P18506+P18508+P19969+P20236+P23574+P23576+P28471+P28473+P30191+P62813+P63079+P63138+Q91ZM7+Q9ES14). Briefly: In vitro inhibition of [3H]diazepam binding towards Benzodiazepine receptor at 1 uM. The format is protein-complex assay.
Assay [6] is filed under the species Rattus norvegicus. The assay can be described thus: Average reduction in blood pressure over control (4 rats) at 2 hr in spontaneous hypertensive rats. In kind it is functional. An outline of the steps: as §1
Assay [7] deals with Rattus norvegicus. The assay can be described thus: Compound was evaluated for anxiolytic activity for protection against pentylenetetrazole-induced convulsions administered orally; No activity at 50 mg/Kg. The format is functional, organism-based. The essentials: as §3
In assay [8] the test system is Rattus norvegicus. The assay can be described thus: Hypotensive activity evaluated as mean arterial blood pressure (MABP) in saline-loaded spontaneously hypertensive rats dosed (per oral) at 100 mg/kg; Toxic at 100 mg/Kg. In kind it is functional, organism-based. An outline of the steps:
as §2

Assay [9] deals with Rattus norvegicus. The assay can be described thus: Hypotensive activity evaluated as mean arterial blood pressure (MABP) in saline-loaded spontaneously hypertensive rats dosed (per oral) at 50 mg/kg. In kind it is functional. An outline of the steps:
as §2

The subject of assay [10] is Rattus norvegicus. The assay can be described thus: Compound was evaluated for anxiolytic activity for protection against pentylenetetrazole-induced convulsions administered intraperitoneally. The format is functional. The note with it: ip. The essentials:
as §3

Assay [11] concerns Rattus norvegicus. The assay can be described thus: Compound was evaluated for anxiolytic activity for protection against pentylenetetrazole-induced convulsions; no activity at 50 mg/kg. Also on record: dose 50 mg/kg. In kind it is functional, organism-based. An outline of the steps:
as §3

Assay [12] has as its system Rattus norvegicus. The assay can be described thus: Compound was evaluated for anxiolytic activity for protection against pentylenetetrazole-induced convulsions; No activity at 50 mg/kg. The format is functional, organism-based. Also noted: dose 50 mg/kg. An outline of the steps:
as §3

For assay [13], the species on record is Rattus norvegicus. The assay can be described thus: Anxiolytic activity for protection against pentylenetetrazole-induced convulsions in experiment 1. The settings on record: Rattus norvegicus; read-out: ED50. In kind it is functional. An outline of the steps:
as §3

The species named for assay [14] is Rattus norvegicus. The assay can be described thus: Anxiolytic activity for protection against pentylenetetrazole-induced convulsions in experiment 2. In kind it is functional. An outline of the steps: as §3
Assay [15] deals with GABA-A receptor; anion channel. Briefly: In vitro for inhibition of [3H]diazepam towards Benzodiazepine receptor from rat. In kind it is protein-complex assay. An outline of the steps: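 Rat frontal cortex homogenized in ice-cold 0.32 M sucrose; crude P2 synaptosomal fraction resuspended in 50 mM Tris-HCl pH 7.4. IC50 read graphically from % inhibition vs log concentration plots.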

For assay [16], the species on record is Rattus norvegicus. The assay can be described thus: Compound was evaluated for anxiolytic activity for protection against pentylenetetrazole-induced convulsions in experiment 2. In kind it is functional. The essentials:
as §3

For assay [17], the species on record is Rattus norvegicus. The assay can be described thus: Effect on […] seizures at 3 hr in rat. In kind it is functional. An outline of the steps:
(§4)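 Rats, oral dosing at three dose levels with six rats per dose; PTZ challenge (23 mg/kg iv, caudal vein) at the stated interval after dosing. Animals scored as protected if free of at least 5 s of uninterrupted clonic seizures. The median effective dose (mg/kg) is reported with its 95% confidence interval.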

The species entered for assay [18] is Rattus norvegicus. The assay can be described thus: Effect on […] seizures at 1 hr in rat. In kind it is functional. The essentials:
as §4

For assay [19], the species on record is Rattus norvegicus. Briefly: Effect on […] seizures at 6 hr in rat. In kind it is functional. The essentials:
as §4

The species named for assay [20] is Rattus norvegicus. The assay can be described thus: Effect on […] seizures at 7 hr in rat. In kind it is functional. An outline of the steps: as §4
The species named for assay [21] is Rattus norvegicus. Briefly: Effect on […] seizures at 0.5 hr in rat. In kind it is functional. The essentials: as §4
Assay [22] is filed under the species Rattus norvegicus. Briefly: Effect on […] seizures at 5 hr in rat. The format is functional. The essentials: as §4
The species entered for assay [23] is Rattus norvegicus. Briefly: Effect on […] seizures at 2 hr in rat. The format is functional. An outline of the steps: as §4
The species named for assay [24] is Rattus norvegicus. Briefly: Effect on […] seizures at 4 hr in rat. In kind it is functional. An outline of the steps:
as §4

Assay [25] concerns the target T1, GABA-A receptor; anion channel (Rattus norvegicus). The assay can be described thus: In vitro percent inhibition of [3H]diazepam binding to rat GABA-A benzodiazepine receptor at 1 uM. In kind it is protein-complex assay.

By ED50 is commonly meant the dose that gives a 50% effect, or the effect in half of the subjects. In general, inhibition refers to the change of the read-out against control, counted positive when it falls. As to `FC(F)(F)c1ccc(-c2ccc3nncn3n2)cc1`, the values for the BP in the assay filed under Rattus norvegicus [1] and in the assay listed under Rattus norvegicus [6] were -12 mmHg and -15 mmHg, respectively. For the same compound, the MABP in the assay with Rattus norvegicus [2] is 85; with Rattus norvegicus [4], 136. For the same compound, the ED50 with Rattus norvegicus [3] amounted to 5.8 mg/kg. Besides, the inhibition in assay [5] turned out to be 21%.
As for `Cc1nnc2ccc(-c3ccc(C(F)(F)F)cc3)nn12`, the MABP in the assay with Rattus norvegicus [4] was 157; in the assay on Rattus norvegicus [8], “Toxic”; in the assay with Rattus norvegicus [9], 123. Moreover, the inhibition in assay [5] worked out at 17%. Besides, the ED50 result in the assay with Rattus norvegicus [7] is “inactive”. In addition, the ED50 in the assay with Rattus norvegicus [10] was 15 mg/kg.
For the compound `Cc1cc(-c2cccc(C(F)(F)F)c2)nn2cnnc12`, the MABP with Rattus norvegicus [2] came to 102. The compound further registered an inhibition in assay [5] of less than 10%. Further, in the assay on Rattus norvegicus [11], the EC50 result is “Not Active”.
With `CCc1nnc2ccc(-c3ccccc3)nn12`, the ED50 entry in the assay with Rattus norvegicus [12] is “inactive”.
With `Clc1ccc(-c2ccc3nncn3n2)cc1`, the BP in the assay listed under Rattus norvegicus [1] is -17 mmHg; in the assay listed under Rattus norvegicus [6], -15 mmHg. The MABP with Rattus norvegicus [2] amounted to 110; in the assay with Rattus norvegicus [4], 136. In addition, the inhibition in [5] is less than 10%. Also, the median effective dose (ED50) stood at 5.3 mg/kg in the assay listed under Rattus norvegicus [13] and 9.8 mg/kg in the assay filed under Rattus norvegicus [14].
The term IC50 denotes the concentration needed to halve the response being measured. For `FC(F)(F)c1cccc(-c2ccc3nncn3n2)c1`, the results for the MABP with Rattus norvegicus [2] and with Rattus norvegicus [4] were 90 and 117, respectively. The inhibition in assay [5] worked out at 55%. This compound displayed a half-maximal inhibitory concentration (IC50) in assay [15] of 905 nM. Also, the results for the ED50 in the assay filed under Rattus norvegicus [13] and in the assay listed under Rattus norvegicus [16] were 4.5 mg/kg and 2.5 mg/kg, respectively.
Compound `Cc1nnc2ccc(-c3cccc(C(F)(F)F)c3)nn12` [CI-218872] returned an inhibition in assay [5] of 77%. For the same compound, the 50% effective dose (ED50) came out at 1 mg/kg in the assay listed under Rattus norvegicus [17]; 0.6 mg/kg in the assay filed under Rattus norvegicus [18]; 2 mg/kg in the assay listed under Rattus norvegicus [19]; 2.5 mg/kg in the assay filed under Rattus norvegicus [20]; 0.5 mg/kg in the assay listed under Rattus norvegicus [21]; 1.7 mg/kg in the assay filed under Rattus norvegicus [13]. Besides, the 50% effective dose (ED50) in the assay filed under Rattus norvegicus [22] was 1.7 mg/kg; in the assay listed under Rattus norvegicus [23], 0.7 mg/kg; in the assay listed under Rattus norvegicus [14], 1.1 mg/kg; in the assay filed under Rattus norvegicus [24], 1.8 mg/kg. For the same compound, in assay [15], the IC50 came out at 116 nM.
For `CC(=O)Nc1cccc(-c2ccc3nnc(C)n3n2)c1`, the inhibition in assay [5] was determined as 56%. Also, it took 633 nM to reach half-maximal inhibition in assay [15] (IC50). Also, the EC50 entry in the assay with Rattus norvegicus [11] is listed as “Not Active”.
As for `COc1cccc(-c2ccc3nncn3n2)c1`, the inhibition in assay [5] came to 34%; in assay [25], 29%. In addition, the 50% effective dose (ED50) with Rattus norvegicus [10] is 50 mg/kg.
Take `Fc1ccc(-c2ccc3nncn3n2)cc1`: the BP was -31 mmHg in the assay filed under Rattus norvegicus [1] and -26 mmHg in the assay listed under Rattus norvegicus [6]. Also, the MABP in the assay with Rattus norvegicus [2] was 88; in the assay with Rattus norvegicus [4], 123. The inhibition in [5] is 16%. The 50% effective dose (ED50) in the assay filed under Rattus norvegicus [13] is 5 mg/kg; in the assay listed under Rattus norvegicus [14] it was 2.2 mg/kg.
